Data from ChEMBL document CHEMBL1145181, “Heterocyclic and phenyl double-bond-locked combretastatin analogues possessing potent apoptosis-inducing activity in HL60 and in MDR cell lines” (J Med Chem, 2005).
Values joined by “and” are separate entries in the source; they are usually repeats but may differ in a detail not shown here. Equal values may be shown once.

Legend:
[1] = test system: Osteoclast-like; test: Percentage of CFU-GEMM inhibition value after 14 days for bone marrow cells treated with compound at IC90; type: functional, Homo sapiens
[2] = Inhibitory concentration against HL60R cell lines; type: functional, cell-based, Homo sapiens; details: hl-60
Procedure, shortened: (§1)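 Leukemia cells grown in RPMI 1640 with 10% FCS, penicillin, streptomycin and 2 mM L-glutamine at 37 °C, 5% CO2. Compounds from 20 mM DMSO stocks, final DMSO ≤0.5%. 2 × 10^5 cells in 1 mL were exposed to a range of concentrations for 48 h. Viable cells were counted by trypan blue on a hemocytometer and expressed as percent of control proliferation.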

[3] = test system: K562; test: Inhibitory concentration against K562ADR cell lines; type: functional, cell-based; details: Homo sapiens; procedure, shortened: as §1
[4] = test system: HuT78; test: Percentage of apoptotis was determined in HUT78 cells after 48 h of exposure at 2 uM concentration; type: functional, Homo sapiens
Procedure, shortened: (§2)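 HUT78 (Fas-expressing) and HUT78B1 (nonfunctional death-domain-deleted Fas) cells were exposed to compound for 48 h. Apoptosis was scored morphologically by fluorescence microscopy after acridine orange/ethidium bromide staining, based on chromatin condensation and apoptotic bodies.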

[5] = test system: HL-60; test: Percentage of apoptotis inhibition at 2 uM concentration was determined in HL60 cells in the presence of Z-LEHD-fmk inhibitor; type: functional, Homo sapiens; design: scale not given: the % may be the effect or the level left
Procedure, shortened: (§3)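 HL60 cells (2 × 10^5) were pretreated for 2 h with Fas-blocking MoAb ZB4 or with caspase-9 inhibitor Z-LEHD-fmk (5 µM) before compound was added. Apoptosis was scored at 48 h by acridine orange/ethidium bromide morphology and expressed as percent inhibition.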

[6] = test system: HL-60; test: Concentration to induce apoptosis in 50% cells was determined in HL60 cells; type: functional, cell-based; details: Homo sapiens
[7] = test system: K562; test: Concentration to induce apoptosis in 50% cells was determined in K562 cell lines; type: functional, cell-based; details: Homo sapiens
[8] = test system: HL-60; test: Concentration to induce apoptosis in 50% cells was determined in HL60R cell lines; type: functional, cell-based; details: Homo sapiens
[9] = test system: K562; test: Concentration to induce apoptosis in 50% cells was determined in K562ADR cell lines; type: functional, cell-based; details: Homo sapiens
[10] = test system: HL-60; test: Percentage of apoptotis inhibition at 2 uM concentration was determined in HL60 cells in the presence of Fas-blocking monoclonal antibody; type: functional, Homo sapiens; design: scale not given: the % may be the effect or the level left; procedure, shortened: as §3
[11] = test system: HuT78; test: Percentage of apoptotis in HUT78B1 cells after 48 h of exposure at 2 uM concentration; type: functional, Homo sapiens; procedure, shortened: as §2
[12] = test system: HL-60; test: Inhibitory concentration to inhibit cell growth 50% was determined in HL60 cells; type: functional, cell-based; details: Homo sapiens; procedure, shortened: as §1
[13] = test system: HL-60; test: Percentage of mitosis after 8 hr exposure of HL60 cells at 2 uM; type: functional, Homo sapiens
Procedure, shortened: (§4)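 HL60 cells were exposed to compound for 8 h. Mitotic cells were then counted by fluorescence microscopy after acridine orange and ethidium bromide staining.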

[14] = Therapeutic index (IC90/percentage of CFUGEMM inhibition) value after 14 days for bone marrow cells treated with compound at IC90; type: cell-based; details: human, 336 h
[15] = Concentration required to inhibit cell growth 50% was determined in HL60R cell lines; type: functional, cell-based, Homo sapiens; procedure, shortened: as §1
[16] = test system: HL-60; test: Percentage of mitosis after 8 hr exposure of HL60 cells to the compound at 1 uM; type: functional, Homo sapiens; procedure, shortened: as §4
[17] = test system: Osteoclast-like; test: Percentage of CFU-GEMM inhibition after 14 days for bone marrow cells treated with compound at IC90; type: functional, Homo sapiens
[18] = test system: HL-60; test: Percentage of apoptotis inhibition at 0.3 uM concentration was determined in HL60 cells in the presence of Fas-blocking monoclonal antibody; type: functional, Homo sapiens; design: scale not given: the % may be the effect or the level left; procedure, shortened: as §3
[19] = test system: HL-60; test: Percentage of apoptotis inhibition at 0.3 uM concentration was determined in HL60 cells in the presence of Z-LEHD-fmk inhibitor; type: functional, Homo sapiens; design: scale not given: the % may be the effect or the level left; procedure, shortened: as §3
[20] = Percentage of apoptotis in HUT78 cells after 48 h of exposure at 2 uM concentration; type: functional, Homo sapiens; details: in the assay text read “at IC90 concentration” for “at 2 uM concentration”; procedure, shortened: as §2
[21] = test system: K562; test: Concentration required to inhibit cell growth 50% was determined in K562ADR cell lines; type: functional, cell-based; details: Homo sapiens; procedure, shortened: as §1
[22] = test system: HL-60; test: Percentage of apoptotis inhibition at 0.5 uM concentration was determined in HL60 cells in the presence of Z-LEHD-fmk inhibitor; type: functional, Homo sapiens; design: scale not given: the % may be the effect or the level left; procedure, shortened: as §3
[23] = test system: HL-60; test: Apoptotic concentration to induce apoptosis in 50% cells was determined in HL60R cell lines; type: functional, cell-based; details: Homo sapiens
[24] = test system: HL-60; test: Percentage of apoptotis inhibition at 0.5 uM concentration was determined in HL60 cells in the presence of Fas-blocking monoclonal antibody; type: functional, Homo sapiens; design: scale not given: the % may be the effect or the level left; procedure, shortened: as §3
[25] = test system: HL-60; test: Percentage of mitosis after 8 hr exposure of HL60 cells to the compound at 2.5 nM; type: functional, Homo sapiens; procedure, shortened: as §4

## COc1ccc([C@H]2ON=C(S(=O)(=O)c3ccccc3)[C@@H]2c2cc(OC)c(OC)c(OC)c2)cc1O
[1]
  CFU-GEMM: 42%
[2]
  IC50: 3000 nM and 1000 nM
[3]
  IC50: 2000 nM
[4]
  Activity: 70%
[5]
  Activity: 71.5%
[6]
  AC50: 2 µM
[7]
  AC50: 2000 nM
[8]
  AC50: 5000 nM
[9]
  AC50: 8000 nM
[10]
  Activity: 25%
[11]
  Activity: 46%
[12]
  IC50: 900 nM
[13]
  Activity: 18%
[14]
  Ratio: 2.1

## COc1ccc([C@@H]2ON=C(C)[C@@H]2c2cc(OC)c(OC)c(OC)c2)cc1O
[6]
  AC50: 3.5 µM
[12]
  IC50: 2000 nM

## COc1ccc(-c2ccc(-c3cc(OC)c(OC)c(OC)c3)cc2)cc1O
[6]
  AC50: 35 µM
[12]
  IC50: 30000 nM

## COc1ccc(-c2cccnc2-c2cc(OC)c(OC)c(OC)c2)cc1O
[6]
  AC50: 0.6 µM
[12]
  IC50: 300 nM

## COc1ccc(-c2ccccc2-c2cc(OC)c(OC)c(OC)c2)cc1O
[6]
  AC50: 30 µM
[12]
  IC50: 20000 nM

## COc1ccc(-c2cccc(-c3cc(OC)c(OC)c(OC)c3)c2)cc1O
[6]
  AC50: 22 µM
[12]
  IC50: 12000 nM

## COc1ccc(-c2cc(-c3cc(OC)c(OC)c(OC)c3)on2)cc1O
[6]
  AC50: 4 µM
[12]
  IC50: 3000 nM

## COc1ccc(C2=NOC(c3cc(OC)c(OC)c(OC)c3)C2)cc1O (configuration not stated)
[6]
  AC50: 2.2 µM
[12]
  IC50: 1500 nM

## COc1ccc([C@@H]2C(C)=NO[C@@H]2c2cc(OC)c(OC)c(OC)c2)cc1O
[6]
  AC50: 3.5 µM
[12]
  IC50: 2000 nM

## COC1=NO[C@@H](c2ccc(OC)c(O)c2)[C@H]1c1cc(OC)c(OC)c(OC)c1
[15]; Homo sapiens, HL60R
  IC50: 250 nM
[15]; hl60r
  IC50: 250 nM
[16]
  Activity: 17%
[17]
  CFU-GEMM: 36%
[6]
  AC50: 0.3 µM
[7]
  AC50: 400 nM
[8]
  AC50: 750 nM
[9]
  AC50: 2000 nM
[18]
  Activity: 25%
[19]
  Activity: 50%
[20]
  Activity: 80%
[11]
  Activity: 60%
[12]
  IC50: 100 nM
[21]
  IC50: 500 nM
[14]
  Ratio: 2.5

## COC1=NO[C@H](c2cc(OC)c(OC)c(OC)c2)[C@@H]1c1ccc(OC)c(O)c1
[15]; hl60r
  IC50: 750 nM and 200 nM
[1]
  CFU-GEMM: 34%
[16]
  Activity: 15%
[22]
  Activity: 91.4%
[6]
  AC50: 0.5 µM
[7]
  AC50: 400 nM
[9]
  AC50: 2000 nM
[23]
  AC50: 2000 nM
[24]
  Activity: 57%
[20]
  Activity: 75%
[11]
  Activity: 40%
[12]
  IC50: 250 nM
[21]
  IC50: 500 nM
[14]
  Ratio: 2.6

## COc1ccc(-c2ncccc2-c2cc(OC)c(OC)c(OC)c2)cc1O
[6]
  AC50: 10 µM
[12]
  IC50: 5000 nM

## COc1ccc(C2CC(c3cc(OC)c(OC)c(OC)c3)=NO2)cc1O (configuration not stated)
[6]
  AC50: 5.5 µM
[12]
  IC50: 3200 nM

## COc1ccc(-c2cc(Cl)cnc2-c2cc(OC)c(OC)c(OC)c2)cc1O
[6]
  AC50: 0.8 µM
[12]
  IC50: 500 nM

## COc1ccc(-c2cc(-c3cc(OC)c(OC)c(OC)c3)no2)cc1O
[6]
  AC50: 4.5 µM
[12]
  IC50: 3000 nM

## COc1ccc([C@H]2C(S(=O)(=O)c3ccccc3)=NO[C@@H]2c2cc(OC)c(OC)c(OC)c2)cc1O
[6]
  AC50: 25 µM
[12]
  IC50: 15000 nM

## COc1ccc(/C=C\c2cc(OC)c(OC)c(OC)c2)cc1O [COMBRETASTATIN A4]
[1]
  CFU-GEMM: 37%
[25]
  Activity: 88%
[14]
  Ratio: 2.4
